Source: PubChem
NALP1 yeast inh – NALP1 inflammasome inhibitors in reconstituted yeast, colorimetric, S. cerevisiae, triplicate retest | inhibition, % at 10 µM | S. cerevisiae NALP1/ASC/caspase-1 growth, X-gal OD620, 72 h | actives 0.61% (n = 280,000); in the data active = inhibition mostly above about 24%, no sharp cut-off; inactive = mostly below about 32%
ALR H2O2 inh – inhibitors of human ALR sulfhydryl oxidase, primary screen, biochemical, H2O2 detection, HRP-luminol luminescence, single point; FAD-linked sulfhydryl oxidase ALR (Homo sapiens), P55789; purified ALR, DTT oxidation; inhibition, % (concentration not given with the values); actives 3.8% (n = 290,000); AID 485317, 2010;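 active = mean replicate inhibition above about 79%, with every replicate also reaching it, limit read from the data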
Target sequence (P55789 whole entry, looked up): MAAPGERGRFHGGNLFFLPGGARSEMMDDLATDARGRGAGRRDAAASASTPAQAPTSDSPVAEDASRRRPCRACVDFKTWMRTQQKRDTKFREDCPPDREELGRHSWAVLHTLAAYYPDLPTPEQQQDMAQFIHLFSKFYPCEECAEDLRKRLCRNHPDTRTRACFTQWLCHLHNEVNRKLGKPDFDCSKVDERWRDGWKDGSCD
UCH37 DUB inh – inhibitors of human UCH37 deubiquitinase, primary screen, biochemical, Ub-AMC cleavage, fluorescence; Ubiquitin carboxyl-terminal hydrolase isozyme L5 (Homo sapiens), Q9Y5K5; purified proteasome/UCH37; inhibition, % (test concentration not listed); actives 0.33% (n = 330,000);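 active = mean inhibition over replicate wells above about 20%, limit read from the data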;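 note: 0% = compound-free wells with enzyme and 100% = wells lacking proteasome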
Target sequence (Q9Y5K5 whole entry, looked up): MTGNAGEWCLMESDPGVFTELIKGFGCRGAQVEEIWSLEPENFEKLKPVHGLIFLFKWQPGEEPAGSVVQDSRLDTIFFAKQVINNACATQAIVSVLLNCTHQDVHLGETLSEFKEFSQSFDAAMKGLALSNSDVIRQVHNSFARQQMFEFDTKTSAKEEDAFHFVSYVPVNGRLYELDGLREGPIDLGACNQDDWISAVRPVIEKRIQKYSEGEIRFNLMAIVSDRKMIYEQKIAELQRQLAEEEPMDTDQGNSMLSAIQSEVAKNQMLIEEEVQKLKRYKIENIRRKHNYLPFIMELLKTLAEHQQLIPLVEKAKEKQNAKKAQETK
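assay system = human UCH37 enzyme supplied as purified proteasome complex | amount = proteasome at 0.15 nM in the dispensed enzyme solution | schedule = 30 min compound-proteasome preincubation then 25 min substrate reaction, room temperature | measured by = fluorescence, ex 355 nm, em 460 nm | benchmarks = no-proteasome wells (full inhibition) and compound-free wells (no inhibition)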
NLRP3 yeast inh – NALP3 inflammasome inhibitors in reconstituted yeast, primary screen, luminescence, uHTS; Yeast reconstituted NLRP3/ASC/caspase-1, beta-gal luminescence, 24 h; inhibition, % at 10 µM; AID 2825, 2010; actives 0.39% (n = 330,000);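 active = inhibition of 50% or more; inactive = inhibition below 50%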;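 note: plate controls were induced DMSO wells for no effect and uninduced yeast grown without galactose for full effect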
ATG4B inh – ATG4B protease inhibitors, primary screen, biochemical, fluorescence, uHTS | Cysteine protease ATG4B (Homo sapiens), Q9Y4P1 | ATG4B cleavage of LC3-PLA2, NBD-HPC fluorescence, 1 h | inhibition, % at 8.33 µM | actives 0.51% (n = 340,000) | AID 504462, 2011; in the data active = inhibition above about 40%
Calb FLC – C. albicans growth inhibition with fluconazole, primary screen, CaCi-2 strain, Alamar Blue fluorescence; actives 0.57% (n = 300,000); growth inhibition, % (test concentration not listed); C. albicans CaCi-2 + fluconazole, 48 h;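 active = growth inhibition above about 58% in most replicates, limit read from the data, passing the limit was not always enough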;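 note: all wells also contain fluconazole at 8 µg/ml as a sub-toxic cotreatment; 0% = median of DMSO wells and 100% = median of geldanamycin control wells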
* = called active by the depositor; i = inactive; x = no result given. Sampled rows, rich in hits. Any-hit rate of the full collection: about 4.8%.

SMILES	NALP1 yeast inh	ALR H2O2 inh	UCH37 DUB inh	NLRP3 yeast inh	ATG4B inh	Calb FLC
Brc1ccc(N=CC=CC=CNc2ccc(Br)cc2)cc1	x	x	2	x	x	x
COc1ccc2c(c1OC)C(=O)N(c1ccc(F)cc1)C2	20	-2	4	24	3	0
COc1cc(O)c(C(CCN2CCCC(C)C2)c2ccc3c(c2)OCO3)c(OC)c1 (centres undefined)	4	-14	4	6	3	-12
CN1CCc2c(sc3nc(SCC(=O)NCc4ccco4)n(-c4ccccc4)c(=O)c23)C1	-5	34	-50	4	-7	18
CC(=O)C1=C(c2ccccc2)NC(=O)NC1c1ccc(O)c(O)c1 (centres undefined)	14	99*	1	0	0	36
Oc1ccc(-c2cnns2)c(O)c1	44	99*	2	3	1	24
CCN(CC)CCn1c2c(c(SCC(=O)Nc3nc4ccccc4s3)nc1=O)CCC2	x	98*	10	17	-12	-4
O=C(c1cccc(C(F)(F)F)c1)C1CCCN(C(=O)c2cc(C3CC3)[nH]n2)C1 (centres undefined)	-2	86*	-2	4	27	-3
CC(=NNC(=O)C(=O)Nc1cc(C)ccc1C)c1ccncc1	x	x	3	x	x	x
CC(C)(C)C(=O)NC(=S)Nc1ccccc1N1CCCC1	-4	98*	4	-28	3	12
COc1ccc(OC)c(CNC(=O)C2CCN(S(=O)(=O)N3CCC(C)CC3)CC2)c1	-6	-2	6	7	5	-8
O=C(NN=Cc1cccc(O)c1)c1ccc2c(c1)OCCO2	x	x	5	x	x	x
COc1ccccc1NC(=O)C(CC(C)C)NC(=O)C1CCCCC1 (centres undefined)	41*	-3	4	11	-6	-1
Cc1n[nH]c(C)c1Sc1ccccc1N	-7	96*	2	3	-10	-2
Nc1cccc(CCc2ccncc2)c1	20	90*	3	10	3	-8
Cc1nn(C)c(C(=O)Nc2cccc(Nc3ccccc3)c2)c1[N+](=O)[O-]	-7	98*	x	31	x	-4
COc1ccc2c(c1)CC(C)CC2=NNC(=O)c1ccco1 (centres undefined)	x	x	7	x	x	x
Nc1ccc(C(=O)NN=Cc2cn(Cc3ccccc3F)c3ccccc23)cc1	x	x	-4	x	x	x
Cc1cccn2cc(-c3ccc(F)cc3)nc12	26	96*	-5	32	-7	-11
Cc1cc(C(=O)CSC(C)c2nc3ccccc3c(=O)[nH]2)c(C)n1C (centres undefined)	0	99*	3	3	-20	-6
Nn1c(SCC(=O)Nc2cccc(C(F)(F)F)c2)nncc1=O	3	97*	6	10	-7	-3
Cc1noc(NS(=O)(=O)c2ccc(NC(=O)c3cnc4n(c3=O)CCS4)cc2)c1C	4	99*	11	9	7	-6
COc1cccc(C=NNC(=O)C(=O)NCc2ccco2)c1O	x	x	1	x	x	x
Cc1cccc(OCC(=O)Nc2cc(NC(=O)COc3cccc(C)c3)cc(C(=O)O)c2)c1	9	48	-2	12	-1	-8
C/C(=N\NC(=O)c1ccn(C)n1)c1ccc(NC(=O)C2CCCC2)cc1	15	0	x	14	-7	20
SMILES	NALP1 yeast inh	ALR H2O2 inh	UCH37 DUB inh	NLRP3 yeast inh	ATG4B inh	Calb FLC
Cc1ccc(S(=O)(=O)N/N=C/c2ccccc2O)cc1[N+](=O)[O-]	4	96*	x	2	-3	16
Cc1ccccc1OCc1nc2ccccc2c(=O)n1N=Cc1cn[nH]c1-c1ccccc1	x	x	7	x	x	x
Cc1ccc(NC(=O)Cn2cnc3cc([N+](=O)[O-])ccc3c2=O)c(Cl)c1	-1	x	0	1	6	0
CC1(C)OC(=O)C(=CNc2cccc(O)c2)C(=O)O1	0	-5	9	4	-6	3
CN(C)c1ccc(O)c2c1CC1CC3[C@@H](N(C)C)C(=O)C(C(N)=O)=C(O)[C@]3(O)C(=O)C1=C2O (some centres undefined)	136	x	3	20	-1	x
CC(=NNC(=O)c1ccc(Cn2cc([N+](=O)[O-])cn2)o1)c1cccc(NC(=O)C(C)C)c1	x	x	5	x	x	x
CCCCN(C(=O)/C=C/c1ccco1)c1c(N)n(Cc2ccccc2)c(=O)[nH]c1=O	12	x	5	12	1	113*
Cc1cc(N=Nc2ccc(Cl)cc2)cc(CN2CCOCC2)c1O	0	x	4	22	0	4
CCOC(=O)C1CCCN(C(=O)c2ccc(Cn3c(=S)[nH]c4cc(C(=O)OC)ccc4c3=O)cc2)C1 (centres undefined)	-23	19	3	16	-5	-3
CNC(=O)c1c(NC(=O)c2nc3ccccc3s2)sc2c1CCC2	13	97*	-7	25	x	8
Cc1ccc(-c2nc(CS(=O)CC(=O)N3CCN(c4ccccc4)CC3)c(C)o2)cc1 (centres undefined)	3	98*	3	15	-3	4
COCCn1c(SCC(=O)Nc2ccc(C(C)=O)cc2)nc2c([nH]c3ccccc32)c1=O	18	98*	x	23	3	x
Cc1ccc(C=Nn2c(C)nc3ccccc3c2=O)o1	x	x	7	x	x	x
Nc1nn2cc(-c3ccccc3)nc2c2ccccc12	10	95*	i	47	-13	18
COc1cc(Nc2c3c(nc4ccccc24)CCCC3)cc(OC)c1OC	15	98*	4	-4	-1	3
NC(=NOC(=O)C1CCCCC1)c1cccc([N+](=O)[O-])c1	x	x	1	x	x	x
O=C(CCN1CCCCO1)N1CCCC(N2CCN(c3ccc(F)cc3)CC2)C1 (centres undefined)	9	97*	3	9	1	22
COc1cccc(CNc2ccc(F)c([N+](=O)[O-])c2)c1O	20	98*	1	41	0	-19
O=C(O)c1ccc2nc(-c3ccco3)c(-c3ccco3)nc2c1	0	x	-75	11	-1	0
CC(=O)N1CCN(c2ccc(NC(=O)c3ccc(C(C)(C)C)cc3)cc2)CC1	36	4	1	19	-20	109*
CC(=NNC(=O)c1ccc2c(c1)OCO2)c1ccc2c(c1)OCO2	x	x	7	x	x	x
NC(=O)C1CCN(C(=O)CCC(=O)c2ccc(F)cc2)CC1	8	-17	5	9	2	0
CC(=O)C(=NNc1ccccc1[N+](=O)[O-])N1CCCc2ccccc21	x	x	5	x	x	x
CC(=O)Nc1cccc(NC(=O)CSc2ncc(C(=O)Nc3ccccc3)c(=O)n2C)c1	x	x	-147	18	4	-3
COc1ccc(-c2cc(N)n(S(=O)(=O)c3c(F)c(F)c(F)c(F)c3F)n2)cc1OC	-27	30	5	-29	8	76*
